# Columns and labels:
# [1] = target: Interferon-induced, double-stranded RNA-activated protein kinase (Homo sapiens) (UniProt P19525); experiment: Binding affinity to wild-type human partial length PRKR (F247 to C551 residues) expressed in bacterial expression system assessed as residual binding level at 1 uM by Kinomescan method relative to control
# [2] = target: Megakaryocyte-associated tyrosine-protein kinase (Homo sapiens) (UniProt P42679); experiment: Binding affinity to wild-type human full length CTK (M43 to P508 residues) expressed in mammalian expression system assessed as residual binding level at 1 uM by Kinomescan method relative to control
# Outline: (§1)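 Active-site-directed KinomeScan competition binding panel covering 468 kinases, compound tested at 1 μM. Each readout is the kinase signal remaining with compound, expressed as a percentage of the DMSO control. […]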
# [3] = target: Calcium/calmodulin-dependent protein kinase type 1B (Homo sapiens) (UniProt Q6P2M8); experiment: Binding affinity to wild-type human partial length CAMK1B (W9 to A311 residues) expressed in mammalian expression system assessed as residual binding level at 1 uM by Kinomescan method relative to control
# Outline: (§2)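 KinomeScan, an active site-directed competition binding panel of 468 kinases. The test compound was at 1 μM. The readout is remaining kinase binding as a percentage of the DMSO control. Scores above 35% were treated as weak binding and not listed.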
# [4] = target: CDK4/Cyclin D3 (Homo sapiens) (UniProt P11802+P30281); experiment: Binding affinity to wild-type human full length CDK4/cyclinD3 (M1 to E303 residues) expressed in mammalian expression system assessed as residual binding level at 1 uM by Kinomescan method relative to control; outline: as §1
# [5] = target: Cyclin-dependent kinase 11B (Homo sapiens) (UniProt P21127); experiment: Binding affinity to wild-type human partial length CDC2L1 (P353 to G692 residues) expressed in bacterial expression system assessed as residual binding level at 1 uM by Kinomescan method relative to control
# Sequence of Cyclin-dependent kinase 11B (Homo sapiens) (P21127 whole entry, the tested form may be a part): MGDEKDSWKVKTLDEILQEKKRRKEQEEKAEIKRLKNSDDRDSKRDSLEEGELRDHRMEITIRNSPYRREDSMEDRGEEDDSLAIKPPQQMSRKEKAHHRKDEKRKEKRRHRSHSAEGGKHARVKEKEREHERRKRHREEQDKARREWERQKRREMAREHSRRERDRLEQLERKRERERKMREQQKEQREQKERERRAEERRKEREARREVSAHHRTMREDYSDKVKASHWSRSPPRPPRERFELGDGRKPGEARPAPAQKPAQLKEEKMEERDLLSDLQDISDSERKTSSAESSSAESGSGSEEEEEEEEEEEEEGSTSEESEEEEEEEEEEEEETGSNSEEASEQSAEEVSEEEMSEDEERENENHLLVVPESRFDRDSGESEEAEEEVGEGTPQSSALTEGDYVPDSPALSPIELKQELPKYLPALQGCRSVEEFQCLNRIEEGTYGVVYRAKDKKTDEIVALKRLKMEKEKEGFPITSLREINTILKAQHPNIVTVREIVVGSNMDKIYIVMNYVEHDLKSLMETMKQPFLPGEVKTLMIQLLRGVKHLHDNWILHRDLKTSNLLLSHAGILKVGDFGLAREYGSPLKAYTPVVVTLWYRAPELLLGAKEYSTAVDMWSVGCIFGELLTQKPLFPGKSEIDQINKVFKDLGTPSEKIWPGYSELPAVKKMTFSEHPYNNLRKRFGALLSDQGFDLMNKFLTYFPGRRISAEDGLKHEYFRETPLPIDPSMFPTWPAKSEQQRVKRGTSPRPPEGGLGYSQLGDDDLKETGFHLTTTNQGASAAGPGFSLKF
# [6] = target: 3-phosphoinositide-dependent protein kinase 1 (Homo sapiens) (UniProt O15530); experiment: Binding affinity to wild-type human full length PDPK1 (M1 to Q556 residues) expressed in bacterial expression system assessed as residual binding level at 1 uM by Kinomescan method relative to control; outline: as §2
# Sequence of 3-phosphoinositide-dependent protein kinase 1 (Homo sapiens) (O15530 whole entry, the tested form may be a part): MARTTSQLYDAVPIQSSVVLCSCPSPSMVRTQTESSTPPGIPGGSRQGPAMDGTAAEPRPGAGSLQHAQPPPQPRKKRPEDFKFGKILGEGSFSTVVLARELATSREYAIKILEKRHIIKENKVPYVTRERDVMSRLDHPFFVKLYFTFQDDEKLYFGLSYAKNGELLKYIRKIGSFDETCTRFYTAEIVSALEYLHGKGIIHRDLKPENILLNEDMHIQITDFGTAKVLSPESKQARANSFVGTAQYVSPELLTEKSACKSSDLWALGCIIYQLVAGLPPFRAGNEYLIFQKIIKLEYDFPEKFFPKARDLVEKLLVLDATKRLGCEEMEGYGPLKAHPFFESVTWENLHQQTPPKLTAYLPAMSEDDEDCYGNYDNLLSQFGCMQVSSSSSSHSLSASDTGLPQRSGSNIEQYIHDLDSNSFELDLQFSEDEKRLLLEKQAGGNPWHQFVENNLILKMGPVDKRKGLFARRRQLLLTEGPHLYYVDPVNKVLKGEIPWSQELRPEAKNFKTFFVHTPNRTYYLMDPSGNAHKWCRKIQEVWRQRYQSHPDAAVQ
# [7] = target: Ribosomal protein S6 kinase alpha-6 (Homo sapiens) (UniProt Q9UK32); experiment: Binding affinity to wild-type human partial length C-terminal RSK4 kinase domain 2 (I401 to Y711 residues) expressed in bacterial expression system assessed as residual binding level at 1 uM by Kinomescan method relative to control; outline: as §2
# Sequence of Ribosomal protein S6 kinase alpha-6 (Homo sapiens) (Q9UK32 whole entry, the tested form may be a part, canonical isoform): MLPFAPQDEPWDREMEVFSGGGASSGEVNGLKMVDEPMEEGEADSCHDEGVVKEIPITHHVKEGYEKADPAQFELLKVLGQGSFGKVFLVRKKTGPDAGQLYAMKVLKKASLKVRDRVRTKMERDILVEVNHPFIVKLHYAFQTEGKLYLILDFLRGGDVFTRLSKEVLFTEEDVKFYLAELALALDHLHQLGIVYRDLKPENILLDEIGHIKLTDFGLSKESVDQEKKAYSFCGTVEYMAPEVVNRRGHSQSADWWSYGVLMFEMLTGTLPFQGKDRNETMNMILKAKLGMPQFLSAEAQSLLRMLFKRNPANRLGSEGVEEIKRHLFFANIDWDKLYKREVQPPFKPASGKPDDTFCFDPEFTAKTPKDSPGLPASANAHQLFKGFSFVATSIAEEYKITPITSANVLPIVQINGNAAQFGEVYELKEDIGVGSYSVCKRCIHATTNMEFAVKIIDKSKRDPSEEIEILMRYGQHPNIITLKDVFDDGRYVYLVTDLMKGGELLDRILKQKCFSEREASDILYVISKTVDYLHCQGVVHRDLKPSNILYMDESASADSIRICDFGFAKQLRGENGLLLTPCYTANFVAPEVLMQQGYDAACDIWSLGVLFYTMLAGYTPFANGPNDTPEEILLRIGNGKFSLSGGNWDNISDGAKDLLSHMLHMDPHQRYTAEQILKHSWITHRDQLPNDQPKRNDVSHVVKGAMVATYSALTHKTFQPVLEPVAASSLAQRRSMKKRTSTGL
# [8] = system: Phosphatidylinositol 4,5-bisphosphate 3-kinase catalytic subunit alpha isoform (Homo sapiens), P42336 [H1047L]; experiment: Binding affinity to human partial length PIK3CA H1047L mutant (R108 to N1068 residues) expressed in mammalian expression system assessed as residual binding level at 1 uM by Kinomescan method relative to control
# Sequence of Phosphatidylinositol 4,5-bisphosphate 3-kinase catalytic subunit alpha isoform (Homo sapiens), P42336 [H1047L] (P42336 whole entry H1047L, the tested form may be a part, canonical isoform): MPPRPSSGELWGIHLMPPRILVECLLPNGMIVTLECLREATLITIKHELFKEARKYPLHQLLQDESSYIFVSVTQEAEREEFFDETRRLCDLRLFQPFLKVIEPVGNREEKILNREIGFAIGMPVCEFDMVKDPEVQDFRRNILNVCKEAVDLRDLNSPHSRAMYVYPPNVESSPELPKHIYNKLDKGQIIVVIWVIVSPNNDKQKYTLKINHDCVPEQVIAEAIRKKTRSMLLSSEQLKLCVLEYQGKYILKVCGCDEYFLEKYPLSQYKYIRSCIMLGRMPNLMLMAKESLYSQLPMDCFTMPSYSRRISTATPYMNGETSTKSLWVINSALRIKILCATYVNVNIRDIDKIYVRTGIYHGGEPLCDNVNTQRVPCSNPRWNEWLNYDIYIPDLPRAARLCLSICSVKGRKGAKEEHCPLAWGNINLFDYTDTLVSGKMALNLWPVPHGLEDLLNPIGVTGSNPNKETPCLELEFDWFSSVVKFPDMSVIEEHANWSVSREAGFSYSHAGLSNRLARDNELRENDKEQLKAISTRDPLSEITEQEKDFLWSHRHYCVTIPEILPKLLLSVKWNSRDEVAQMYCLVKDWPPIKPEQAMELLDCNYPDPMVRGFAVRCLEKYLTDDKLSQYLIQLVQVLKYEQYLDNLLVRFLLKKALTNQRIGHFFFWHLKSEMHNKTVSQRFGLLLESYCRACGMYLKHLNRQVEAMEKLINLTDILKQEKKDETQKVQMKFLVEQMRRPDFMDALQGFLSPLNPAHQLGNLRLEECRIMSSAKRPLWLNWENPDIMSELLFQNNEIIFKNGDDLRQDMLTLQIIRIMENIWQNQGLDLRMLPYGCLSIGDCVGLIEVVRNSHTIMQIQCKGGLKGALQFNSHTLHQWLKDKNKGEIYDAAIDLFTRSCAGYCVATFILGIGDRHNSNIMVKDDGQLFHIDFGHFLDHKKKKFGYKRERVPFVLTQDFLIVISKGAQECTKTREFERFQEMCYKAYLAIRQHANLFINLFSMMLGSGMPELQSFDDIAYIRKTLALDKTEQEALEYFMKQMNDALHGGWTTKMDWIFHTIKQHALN
# Outline: (§3)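 KinomeScan active site-directed competition binding panel (468 kinases), compound tested at 1 μM. Result expressed as remaining kinase signal versus DMSO control (percent of control).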
# [9] = target: Aurora kinase B (Homo sapiens) (UniProt Q96GD4); experiment: Binding affinity to wild-type human partial length AURKB (D25 to A303 residues) expressed in mammalian expression system assessed as residual binding level at 1 uM by Kinomescan method relative to control; outline: as §2
# Sequence of Aurora kinase B (Homo sapiens) (Q96GD4 whole entry, the tested form may be a part): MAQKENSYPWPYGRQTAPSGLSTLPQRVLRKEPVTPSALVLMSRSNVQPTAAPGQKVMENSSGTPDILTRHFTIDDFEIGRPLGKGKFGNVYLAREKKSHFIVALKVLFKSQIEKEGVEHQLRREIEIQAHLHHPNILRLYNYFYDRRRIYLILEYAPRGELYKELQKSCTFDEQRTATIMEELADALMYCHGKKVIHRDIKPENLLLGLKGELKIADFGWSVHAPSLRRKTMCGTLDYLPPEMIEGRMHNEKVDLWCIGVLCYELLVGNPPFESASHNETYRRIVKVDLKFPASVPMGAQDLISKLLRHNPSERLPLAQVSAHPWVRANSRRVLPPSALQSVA
# [10] = target: Phosphatidylinositol 3-kinase catalytic subunit type 3 (Homo sapiens) (UniProt Q8NEB9); experiment: Binding affinity to wild-type human partial length VPS34 (S282 to H879 residues) expressed in mammalian expression system assessed as residual binding level at 1 uM by Kinomescan method relative to control
# Outline: (§4)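 Active site-directed competition binding panel (KinomeScan, 468 kinases). Test compound at 1 μM. Read-out is kinase binding remaining versus DMSO control, expressed as percent of control. Scores above 35% are treated as weak binding.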
# [11] = target: cAMP-dependent protein kinase catalytic subunit PRKX (Homo sapiens) (UniProt P51817); experiment: Binding affinity to wild-type human partial length PRKX (M1 to F358 residues) expressed in bacterial expression system assessed as residual binding level at 1 uM by Kinomescan method relative to control
# [12] = target: Tyrosine-protein kinase Fes/Fps (Homo sapiens) (UniProt P07332); experiment: Binding affinity to wild-type human partial length FES (I527 to R822 residues) expressed in bacterial expression system assessed as residual binding level at 1 uM by Kinomescan method relative to control
# [13] = target: Macrophage colony-stimulating factor 1 receptor (Homo sapiens) (UniProt P07333); experiment: Binding affinity to wild-type human partial length autoinhibited CSF1R (Y538 to S939 residues) expressed in mammalian expression system assessed as residual binding level at 1 uM by Kinomescan method relative to control; outline: as §4
# [14] = target: Vascular endothelial growth factor receptor 1 (Homo sapiens) (UniProt P17948); experiment: Binding affinity to wild-type human partial length FLT1 (R781 to F1239 residues) expressed in bacterial expression system assessed as residual binding level at 1 uM by Kinomescan method relative to control
# [15] = target: Serine/threonine-protein kinase Nek3 (Homo sapiens) (UniProt P51956); experiment: Binding affinity to wild-type human full length NEK3 (M1 to R506 residues) expressed in mammalian expression system assessed as residual binding level at 1 uM by Kinomescan method relative to control; outline: as §2
# Sequence of Serine/threonine-protein kinase Nek3 (Homo sapiens) (P51956 whole entry, the tested form may be a part): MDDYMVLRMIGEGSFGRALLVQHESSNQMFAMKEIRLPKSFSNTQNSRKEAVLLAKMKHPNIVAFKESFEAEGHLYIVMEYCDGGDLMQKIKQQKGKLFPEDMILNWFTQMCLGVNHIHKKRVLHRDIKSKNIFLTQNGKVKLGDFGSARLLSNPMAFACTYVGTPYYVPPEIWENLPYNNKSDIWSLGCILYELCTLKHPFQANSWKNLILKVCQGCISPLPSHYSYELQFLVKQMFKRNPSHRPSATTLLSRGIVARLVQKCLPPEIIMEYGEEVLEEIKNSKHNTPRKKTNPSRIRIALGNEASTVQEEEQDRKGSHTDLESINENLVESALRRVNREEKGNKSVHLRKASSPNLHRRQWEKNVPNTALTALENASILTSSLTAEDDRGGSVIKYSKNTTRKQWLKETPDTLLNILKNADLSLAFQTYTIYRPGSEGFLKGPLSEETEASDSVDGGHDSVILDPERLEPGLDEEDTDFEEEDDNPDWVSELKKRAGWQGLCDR
# [16] = target: Serine/threonine-protein kinase ULK3 (Homo sapiens) (UniProt Q6PHR2); experiment: Binding affinity to wild-type human partial length ULK3 (M1 to Q290 residues) expressed in mammalian expression system assessed as residual binding level at 1 uM by Kinomescan method relative to control
# Sequence of Serine/threonine-protein kinase ULK3 (Homo sapiens) (Q6PHR2 whole entry, the tested form may be a part): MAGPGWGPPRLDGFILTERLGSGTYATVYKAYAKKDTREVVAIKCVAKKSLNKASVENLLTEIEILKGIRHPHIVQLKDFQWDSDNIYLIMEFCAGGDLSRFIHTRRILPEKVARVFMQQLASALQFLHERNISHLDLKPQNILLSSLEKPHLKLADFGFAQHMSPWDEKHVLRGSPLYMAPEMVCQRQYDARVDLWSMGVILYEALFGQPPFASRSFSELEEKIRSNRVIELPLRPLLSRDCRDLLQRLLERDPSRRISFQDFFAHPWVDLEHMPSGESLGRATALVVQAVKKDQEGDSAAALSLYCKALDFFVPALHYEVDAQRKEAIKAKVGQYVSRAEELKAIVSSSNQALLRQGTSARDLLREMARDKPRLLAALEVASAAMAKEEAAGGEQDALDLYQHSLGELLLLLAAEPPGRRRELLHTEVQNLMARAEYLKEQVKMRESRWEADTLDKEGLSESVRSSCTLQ
# [17] = target: Ephrin type-A receptor 2 (Homo sapiens) (UniProt P29317); experiment: Binding affinity to wild-type human partial length EPHA2 (T593 to V891 residues) expressed in bacterial expression system assessed as residual binding level at 1 uM by Kinomescan method relative to control
# [18] = system: Receptor-type tyrosine-protein kinase FLT3 (Homo sapiens), P36888 [D835H]; experiment: Binding affinity to human partial length FLT3 D835H mutant (V592 to Y969 residues) expressed in bacterial expression system assessed as residual binding level at 1 uM by Kinomescan method relative to control; outline: as §3
# [19] = target: Fibroblast growth factor receptor 1 (Homo sapiens, UniProt P11362); experiment: Binding affinity to wild-type human partial length FGFR1 (P357 to V669 residues) expressed in bacterial expression system assessed as residual binding level at 1 uM by Kinomescan method relative to control
# [20] = target: Serine/threonine-protein kinase PAK 2 (Homo sapiens) (UniProt Q13177); experiment: Binding affinity to wild-type human partial length PAK2 (P151 to R525 residues) expressed in bacterial expression system assessed as residual binding level at 1 uM by Kinomescan method relative to control
# Sequence of Serine/threonine-protein kinase PAK 2 (Homo sapiens) (Q13177 whole entry, the tested form may be a part): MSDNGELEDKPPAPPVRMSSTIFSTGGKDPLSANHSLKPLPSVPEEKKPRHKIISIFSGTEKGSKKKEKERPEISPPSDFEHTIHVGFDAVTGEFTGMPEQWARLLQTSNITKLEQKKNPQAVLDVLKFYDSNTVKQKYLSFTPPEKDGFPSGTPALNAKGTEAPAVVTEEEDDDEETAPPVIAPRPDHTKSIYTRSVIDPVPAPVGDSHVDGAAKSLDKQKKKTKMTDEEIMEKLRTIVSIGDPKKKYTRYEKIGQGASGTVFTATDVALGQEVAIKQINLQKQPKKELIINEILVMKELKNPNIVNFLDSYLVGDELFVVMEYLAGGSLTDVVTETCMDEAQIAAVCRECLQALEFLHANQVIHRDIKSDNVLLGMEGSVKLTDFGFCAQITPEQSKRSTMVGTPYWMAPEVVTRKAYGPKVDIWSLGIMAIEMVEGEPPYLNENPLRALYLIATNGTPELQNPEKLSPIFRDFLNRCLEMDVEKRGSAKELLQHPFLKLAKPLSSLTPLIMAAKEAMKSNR
# Outline: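 Active-site-directed competition binding panel of 468 kinases (KinomeScan), compound at 1 μM. The read-out is kinase remaining bound, given as a percentage of the DMSO control. […]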
smiles,measurement,setting,value
C=CC(=O)Nc1ccccc1Nc1nc(Nc2ccc(N3CCN(C)CC3)cc2)ncc1C(=O)Nc1c(C)cccc1Cl,Activity,[1],100%
same,Activity,[2],100%
same,Activity,[3],98%
same,Activity,[4],100%
same,Activity,[5],100%
same,Activity,[6],93%
same,Activity,[7],96%
same,Activity,[8],71%
same,Activity,[9],79%
same,Activity,[10],98%
same,Activity,[11],100%
same,Activity,[12],100%
same,Activity,[13],79%
same,Activity,[14],100%
same,Activity,[15],88%
same,Activity,[16],100%
same,Activity,[17],100%
same,Activity,[18],95%
same,Activity,[19],100%
same,Activity,[20],97%
